Assay results reported in ChEMBL document CHEMBL5724801, “EUbOPEN Chemogenomics Library - Multiplex” (2024).
Several values for one entry are separate records, joined by “and”; a condition that tells them apart may be missing. Identical values can stand only once.

Tested on: U2OS
Test: Multiplex assay against U2OS
Assay type: toxicity, cell-based
Details: human
Outline: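 On a CQ1 microscope at 37°C and 5% CO2, live cells were imaged after compound addition. They had been stained at seeding with Hoechst33342, BioTracker Green Microtubule Cytoskeleton Dye, MitoTracker Red and Annexin V Alexa Fluor 680. CellPathfinder machine-learning gating assigned cells to Hoechst high-intensity objects or normal cells, normal cells to healthy, pyknosed or fragmented nuclei, and pyknosed cells to mitotic or apoptotic. Tubulin, mitochondrial-mass and membrane-permeability phenotypes are per cents of healthy-nucleus cells.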

[1] = 12 h, 1 µM, compound concentration 1 uM
[2] = 12 h, 10 µM, compound concentration 10 uM
[3] = 24 h, 1 µM, compound concentration 1 uM
[4] = 24 h, 10 µM, compound concentration 10 uM
[5] = 48 h, 1 µM, compound concentration 1 uM
[6] = 48 h, 10 µM, compound concentration 10 uM

## COCCNc1cc(NC(=O)N2CCCc3cc(CN4CCOCC4=O)c(C=O)nc32)ncc1C#N
[1]
  Population Apoptotic (%): 30.77% and 39.13%
  Population Fragmented Nuclei (%): 2.11% and 3.05%
  Population Healthy Nuclei (%): 87.63% and 82.93%
  Population Hoechst High Intensity Objects (%): 0%
  Population Membrane Permeable-Phenotype (%): 0.6% and 5.15%
  Population Mitochondria Different-Phenotype (%): 0% and 8.82%
  Population Mitotic Cells (%): 69.23% and 60.87%
  Population Normal (%): 100%
  Population Pyknosed Nuclei (%): 10.26% and 14.02%
  Population Tubulin-Different-Phenotype (%): 0.6% and 0%
  Total Cell Count: 380 and 164
[2]
  Population Apoptotic (%): 46.15% and 40%
  Population Fragmented Nuclei (%): 0.86% and 7.8%
  Population Healthy Nuclei (%): 91.64% and 78.01%
  Population Hoechst High Intensity Objects (%): 0%
  Population Membrane Permeable-Phenotype (%): 1.57% and 1.82%
  Population Mitochondria Different-Phenotype (%): 0.31% and 6.36%
  Population Mitotic Cells (%): 53.85% and 60%
  Population Normal (%): 100%
  Population Pyknosed Nuclei (%): 7.49% and 14.18%
  Population Tubulin-Different-Phenotype (%): 1.26% and 0.91%
  Total Cell Count: 347 and 141
[3]
  Population Apoptotic (%): 29.17% and 39.13%
  Population Fragmented Nuclei (%): 2.21% and 0.97%
  Population Healthy Nuclei (%): 88.93% and 87.92%
  Population Hoechst High Intensity Objects (%): 0%
  Population Membrane Permeable-Phenotype (%): 1.66% and 3.85%
  Population Mitochondria Different-Phenotype (%): 0% and 4.95%
  Population Mitotic Cells (%): 70.83% and 60.87%
  Population Normal (%): 100%
  Population Pyknosed Nuclei (%): 8.86% and 11.11%
  Population Tubulin-Different-Phenotype (%): 1.04% and 0.55%
  Total Cell Count: 542 and 207
[4]
  Population Apoptotic (%): 54.55% and 40.91%
  Population Fragmented Nuclei (%): 1.52% and 9.32%
  Population Healthy Nuclei (%): 91.34% and 77.02%
  Population Hoechst High Intensity Objects (%): 0%
  Population Membrane Permeable-Phenotype (%): 0.95% and 2.42%
  Population Mitochondria Different-Phenotype (%): 0% and 9.68%
  Population Mitotic Cells (%): 45.45% and 59.09%
  Population Normal (%): 100%
  Population Pyknosed Nuclei (%): 7.14% and 13.66%
  Population Tubulin-Different-Phenotype (%): 0.95% and 1.61%
  Total Cell Count: 462 and 161
[5]
  Population Apoptotic (%): 32.88% and 50%
  Population Fragmented Nuclei (%): 2.93% and 2.02%
  Population Healthy Nuclei (%): 89.69% and 90.49%
  Population Hoechst High Intensity Objects (%): 0%
  Population Membrane Permeable-Phenotype (%): 1.01% and 2.23%
  Population Mitochondria Different-Phenotype (%): 0.23% and 5.1%
  Population Mitotic Cells (%): 67.12% and 50%
  Population Normal (%): 100%
  Population Pyknosed Nuclei (%): 7.38% and 7.49%
  Population Tubulin-Different-Phenotype (%): 0.56% and 1.27%
  Total Cell Count: 989 and 347
[6]
  Population Apoptotic (%): 38.46% and 32.14%
  Population Fragmented Nuclei (%): 3.01% and 6.33%
  Population Healthy Nuclei (%): 86.02% and 81.86%
  Population Hoechst High Intensity Objects (%): 0%
  Population Membrane Permeable-Phenotype (%): 1.4% and 3.09%
  Population Mitochondria Different-Phenotype (%): 0.14% and 6.19%
  Population Mitotic Cells (%): 61.54% and 67.86%
  Population Normal (%): 100%
  Population Pyknosed Nuclei (%): 10.96% and 11.81%
  Population Tubulin-Different-Phenotype (%): 1.68% and 1.03%

## CC(C)C[C@H](NC(=O)c1cc2ccccc2s1)C(=O)N1CCN(C(=O)[C@H](CO)NS(=O)(=O)c2ccc(Cl)cc2Cl)CC1
[1]
  Population Apoptotic (%): 71.76% and 81.82%
  Population Fragmented Nuclei (%): 5.1% and 6.74%
  Population Healthy Nuclei (%): 61.48% and 56.18%
  Population Hoechst High Intensity Objects (%): 0%
  Population Membrane Permeable-Phenotype (%): 5.39% and 4%
  Population Mitotic Cells (%): 28.24% and 18.18%
  Population Normal (%): 100%
  Population Pyknosed Nuclei (%): 33.42% and 37.08%
  Population Tubulin-Different-Phenotype (%): 4.56% and 4%
[2]
  Population Apoptotic (%): 55.1% and 50.79%
  Population Fragmented Nuclei (%): 2% and 2.9%
  Population Healthy Nuclei (%): 65.33% and 51.45%
  Population Hoechst High Intensity Objects (%): 0%
  Population Membrane Permeable-Phenotype (%): 69.39% and 39.44%
  Population Mitochondria Different-Phenotype (%): 30.61% and 87.32%
  Population Mitotic Cells (%): 44.9% and 49.21%
  Population Normal (%): 100%
  Population Pyknosed Nuclei (%): 32.67% and 45.65%
  Population Tubulin-Different-Phenotype (%): 98.47% and 95.77%
  Total Cell Count: 300 and 138
[3]
  Population Apoptotic (%): 71.76% and 90.91%
  Population Fragmented Nuclei (%): 4.78% and 1.14%
  Population Healthy Nuclei (%): 65.38% and 61.36%
  Population Hoechst High Intensity Objects (%): 0%
  Population Membrane Permeable-Phenotype (%): 4.18% and 5.56%
  Population Normal (%): 100%
  Population Pyknosed Nuclei (%): 29.84% and 37.5%
  Population Tubulin-Different-Phenotype (%): 4.88% and 3.7%
[4]
  Population Apoptotic (%): 65.59% and 62.96%
  Population Fragmented Nuclei (%): 2.48% and 4.41%
  Population Healthy Nuclei (%): 64.54% and 55.88%
  Population Hoechst High Intensity Objects (%): 0%
  Population Membrane Permeable-Phenotype (%): 34.07% and 32.89%
  Population Mitochondria Different-Phenotype (%): 52.75% and 88.16%
  Population Mitotic Cells (%): 34.41% and 37.04%
  Population Normal (%): 100%
  Population Pyknosed Nuclei (%): 32.98% and 39.71%
  Population Tubulin-Different-Phenotype (%): 95.6% and 81.58%
  Total Cell Count: 282 and 136
[5]
  Population Apoptotic (%): 77.39% and 79.17%
  Population Fragmented Nuclei (%): 3.97% and 6.03%
  Population Healthy Nuclei (%): 79.75% and 73.28%
  Population Hoechst High Intensity Objects (%): 0%
  Population Membrane Permeable-Phenotype (%): 5.15% and 10.59%
  Population Mitotic Cells (%): 22.61% and 20.83%
  Population Normal (%): 100%
  Population Pyknosed Nuclei (%): 16.29% and 20.69%
  Population Tubulin-Different-Phenotype (%): 5.51% and 4.71%
[6]
  Population Apoptotic (%): 78.7% and 70%
  Population Fragmented Nuclei (%): 3.93% and 4.11%
  Population Healthy Nuclei (%): 63.44% and 54.79%
  Population Hoechst High Intensity Objects (%): 0%
  Population Membrane Permeable-Phenotype (%): 29.05% and 32.5%
  Population Mitochondria Different-Phenotype (%): 43.33% and 62.5%
  Population Mitotic Cells (%): 21.3% and 30%
  Population Normal (%): 100%
  Population Pyknosed Nuclei (%): 32.63% and 41.1%
  Population Tubulin-Different-Phenotype (%): 92.38% and 80%
  Total Cell Count: 331 and 146

## Cl.Clc1cc2cc(c1)-c1cnn3ccc(nc13)NCCOCCO2
[1]
  Population Fragmented Nuclei (%): 3.05% and 2.1%
  Population Healthy Nuclei (%): 88.09% and 86.01%
  Population Hoechst High Intensity Objects (%): 0%
  Population Membrane Permeable-Phenotype (%): 0.94% and 0.81%
  Population Mitochondria Different-Phenotype (%): 0% and 8.94%
  Population Mitotic Cells (%): 56.25% and 94.12%
  Population Normal (%): 100%
  Population Pyknosed Nuclei (%): 8.86% and 11.89%
  Population Tubulin-Different-Phenotype (%): 0.94% and 0%
  Total Cell Count: 361 and 143
[2]
  Population Apoptotic (%): 35.21% and 35.71%
  Population Fragmented Nuclei (%): 3.56% and 1.13%
  Population Healthy Nuclei (%): 82.38% and 83.05%
  Population Hoechst High Intensity Objects (%): 0%
  Population Membrane Permeable-Phenotype (%): 0.96% and 3.4%
  Population Mitotic Cells (%): 64.79% and 64.29%
  Population Normal (%): 100%
  Population Pyknosed Nuclei (%): 14.06% and 15.82%
  Population Tubulin-Different-Phenotype (%): 2.16% and 1.36%
  Total Cell Count: 505 and 177
[3]
  Population Apoptotic (%): 43.75% and 57.89%
  Population Fragmented Nuclei (%): 2.2% and 1.09%
  Population Healthy Nuclei (%): 88.2% and 88.52%
  Population Hoechst High Intensity Objects (%): 0%
  Population Membrane Permeable-Phenotype (%): 0.68% and 3.09%
  Population Mitochondria Different-Phenotype (%): 0% and 5.56%
  Population Mitotic Cells (%): 56.25% and 42.11%
  Population Normal (%): 100%
  Population Pyknosed Nuclei (%): 9.6% and 10.38%
  Population Tubulin-Different-Phenotype (%): 0.45% and 0%
  Total Cell Count: 500 and 183
[4]
  Population Apoptotic (%): 55.41% and 45%
  Population Fragmented Nuclei (%): 1.48% and 2.62%
  Population Healthy Nuclei (%): 86.37% and 79.91%
  Population Hoechst High Intensity Objects (%): 0.16% and 0%
  Population Membrane Permeable-Phenotype (%): 0.19% and 2.73%
  Population Mitochondria Different-Phenotype (%): 0% and 4.37%
  Population Mitotic Cells (%): 44.59% and 55%
  Population Normal (%): 99.84% and 100%
  Population Pyknosed Nuclei (%): 12.15% and 17.47%
  Population Tubulin-Different-Phenotype (%): 1.33% and 2.73%
  Total Cell Count: 610 and 229
[5]
  Population Apoptotic (%): 47.73% and 42.42%
  Population Fragmented Nuclei (%): 3.1% and 2.92%
  Population Healthy Nuclei (%): 87.5% and 86.36%
  Population Hoechst High Intensity Objects (%): 0%
  Population Membrane Permeable-Phenotype (%): 0.98% and 3.01%
  Population Mitochondria Different-Phenotype (%): 0% and 3.01%
  Population Mitotic Cells (%): 52.27% and 57.58%
  Population Normal (%): 100%
  Population Pyknosed Nuclei (%): 9.4% and 10.71%
  Population Tubulin-Different-Phenotype (%): 0.85% and 1.5%
[6]
  Population Apoptotic (%): 53.64% and 54.72%
  Population Fragmented Nuclei (%): 3.97% and 2.37%
  Population Healthy Nuclei (%): 81.76% and 83.68%
  Population Hoechst High Intensity Objects (%): 0.19% and 0%
  Population Membrane Permeable-Phenotype (%): 1.39% and 4.4%
  Population Mitochondria Different-Phenotype (%): 0.46% and 3.77%
  Population Mitotic Cells (%): 46.36% and 45.28%
  Population Normal (%): 99.81% and 100%
  Population Pyknosed Nuclei (%): 14.27% and 13.95%
  Population Tubulin-Different-Phenotype (%): 2.43% and 3.46%
  Total Cell Count: 1060 and 380
